Assays:
HIV-1 IN (WT) = HIV-1 IN (WT) (Human immunodeficiency virus type 1 group M subtype B, UniProt P12497); assay: HTRF-based integration assay of IN catalytic activity; format: biochemical
Procedure, shortened: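 Full-length HIV-1 IN and LEDGF/p75 cofactor (6xHis- and Flag-tagged, expressed in E. coli BL21(DE3)) catalyse integration of donor viral DNA, 5′-Cy5-labelled, into acceptor target DNA, 5′-biotinylated and bound by streptavidin-europium. The integration product is read as time-resolved FRET between the two fluorophores, with test compound present.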

HIV-1 IN H171T = HIV-1 IN H171T (Human immunodeficiency virus type 1 group M subtype B, UniProt P12497, H1318T); assay: HTRF-based integration assay against drug-resistant IN; format: biochemical
HIV-1 IN A128T = HIV-1 IN A128T (Human immunodeficiency virus type 1 group M subtype B, UniProt P12497, A1275T); assay: as above; format: biochemical
HIV-1 IN G140S/Q148H = HIV-1 IN G140S/Q148H (Human immunodeficiency virus type 1 group M subtype B, UniProt P12497, G1287S/Q1295H); assay: as above; format: biochemical
HIV-1 = settings: reported in the literature; ref [30],[41],[58],[60]−[69]; cited from earlier work

SMILES | IC50 (HIV-1 IN (WT); IC50, inhibitory activity against IN, Table 2, WT IN) | fold higher potency than compound 12 (HIV-1 IN (WT); IN catalytic activity in vitro, relative to 12) | IC50 (HIV-1 IN H171T) | IC50 (HIV-1 IN A128T) | IC50 (HIV-1 IN G140S/Q148H) | selectivity against HIV-1 (therapeutic index) (HIV-1)
CC(C)(C)OC(=O)N1CCC(C(=O)N[C@@H](Cc2ccc3ccccc3c2)C(=O)O)(c2ccccc2)CC1 [Compound 14e] | 90.4 ± 4.72 µM | fourfold | 114 ± 9.79 µM | 86.8 ± 2.98 µM | 103 ± 3.12 µM | 
Cc1nc2c(c(C)c(C)n2Cc2cnn(C)c2)c(-c2ccc(Cl)cc2)c1[C@H](OC(C)(C)C)C(=O)O [STP0404] |  |  |  |  |  | > 24,000

Source: publication PMC8829933 (ACS Omega, 2022)
